Results from ChEMBL document CHEMBL5036371, “Steroid-Quinoline Hybrids for Disruption and Reversion of Protein Aggregation Processes” (ACS Med Chem Lett, 2022).
The source made the active and inactive calls. The rule behind the calls is not given here.

Tests used:
[1] = target: Heat shock protein beta-1 (Homo sapiens) (UniProt P04792); assay: Disaggregation of protein aggregates in human HeLa cells expressing HSP27:GFP assessed as HSP27:GFP foci area per cell cell at 50 uM for 12 hr in presence of nilotinib by green fluorescent protein based confocal microscopy (rvb = 0.71)
Heat shock protein beta-1 (Homo sapiens), sequence (P04792 whole entry): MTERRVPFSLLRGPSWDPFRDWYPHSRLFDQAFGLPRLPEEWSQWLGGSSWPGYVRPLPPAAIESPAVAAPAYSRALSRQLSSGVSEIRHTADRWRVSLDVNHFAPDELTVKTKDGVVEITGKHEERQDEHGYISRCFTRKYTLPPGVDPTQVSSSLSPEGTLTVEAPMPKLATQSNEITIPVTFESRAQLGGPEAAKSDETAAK
How it was run: (§1)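 Sensor HeLa cells (HSP27:GFP) were kept for 48 h with 5 μM nilotinib, and 50 μM compound was co-added for the final 12 h in 0.5% EtOH vehicle. Green foci per cell (count and mean area) were quantified by fluorescence microscopy. Data are mean ± SD, n = 4–10, about 4700 cells per condition. Comparison was against nilotinib alone by unpaired t test.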

[2] = target: Amyloid-beta precursor protein (Homo sapiens) (UniProt P05067); assay: Inhibition of amyloid beta (1 to 42) (unknown origin) aggregation assessed as reduction in fluorescence intensity at 20 uM measured upto 30 h by thioflavin-T fluorescence assay
Amyloid-beta precursor protein (Homo sapiens), sequence (P05067 whole entry): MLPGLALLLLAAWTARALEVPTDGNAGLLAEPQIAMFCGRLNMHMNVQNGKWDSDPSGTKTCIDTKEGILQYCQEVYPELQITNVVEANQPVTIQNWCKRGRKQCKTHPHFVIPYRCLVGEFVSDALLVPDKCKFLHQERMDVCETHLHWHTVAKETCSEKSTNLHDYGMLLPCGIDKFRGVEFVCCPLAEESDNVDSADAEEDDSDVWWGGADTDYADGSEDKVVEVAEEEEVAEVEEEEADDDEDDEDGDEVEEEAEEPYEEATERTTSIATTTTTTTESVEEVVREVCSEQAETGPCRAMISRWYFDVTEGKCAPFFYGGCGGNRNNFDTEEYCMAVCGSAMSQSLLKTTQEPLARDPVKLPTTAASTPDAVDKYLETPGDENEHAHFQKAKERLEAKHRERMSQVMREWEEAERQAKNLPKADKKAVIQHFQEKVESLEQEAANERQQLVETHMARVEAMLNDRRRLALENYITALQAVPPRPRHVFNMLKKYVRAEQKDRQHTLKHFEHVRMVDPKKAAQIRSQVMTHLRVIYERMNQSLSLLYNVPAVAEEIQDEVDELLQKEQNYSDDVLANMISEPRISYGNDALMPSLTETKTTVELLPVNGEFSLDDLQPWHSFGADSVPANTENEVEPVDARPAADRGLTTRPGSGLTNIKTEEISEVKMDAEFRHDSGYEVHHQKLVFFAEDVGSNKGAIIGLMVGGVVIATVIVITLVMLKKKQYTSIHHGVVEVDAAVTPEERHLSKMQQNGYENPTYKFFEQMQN
How it was run: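 Aβ1–42 peptide (10 μM) fibrillation with 20 μM compound was followed over time by thioflavin-T fluorescence, with quercetin as positive control. Inhibition was judged from reduction of final fluorescence intensity.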

[3] = target: Heat shock protein beta-1 (Homo sapiens) (UniProt P04792); assay: Disaggregation of protein aggregates in human HeLa cells expressing HSP27:GFP assessed as number of HSP27:GFP foci per cell at 50 uM for 12 hr in presence of nilotinib by green fluorescent protein based confocal microscopy (rvb = 0.71); how it was run: as §1
[4] = target: Amyloid-beta precursor protein (Homo sapiens) (UniProt P05067); assay: Disaggregation of aggregated huamn amyloid beta (1 to 42) fibrils in human SH-SY5Y cells assessed as decrease the area of foci to basal levels at 50 uM for 12 hour by confocal microscopy relative to control; format: cell-based
How it was run: (§2)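 SH-SY5Y cells were loaded for 16 h with preaggregated synthetic Aβ1–42, then given compound at 50 μM for a further 12 h in 0.5% EtOH vehicle. Cells were fixed, stained with Proteostat and imaged by confocal microscopy. Number and average area of aggregate foci per cell were scored over 10–20 fields, n = 2, about 370 cells per condition. Data are mean ± SD, unpaired t test.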

HeLa = assay: Cytotoxicity against human HeLa cells assessed as reduction in cell viability at 0.1 to 100 uM incubated for 24 to 48 hrs by Alamar blue colorimetric assay; format: cell-based; conditions: dose lower 0.1 µM, time lower 24 hrs, dose upper 100 µM, time upper 48 hrs
How it was run: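 Resazurin (alamarBlue) metabolic viability read-out in HeLa cells exposed for 24 and 48 h to 0.1, 1, 10, 50 and 100 μM compound.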

[5] = target: Amyloid-beta precursor protein (Homo sapiens) (UniProt P05067); assay: Disaggregation of aggregated human amyloid beta (1 to 42) preformed fibrils in human SH-SY5Y cells assessed as decrease the number of foci to basal levels at 50 uM for 12 hrs by confocal microscopy relative to control; format: cell-based; how it was run: as §2
[6] = target: Heat shock protein beta-1 (Homo sapiens) (UniProt P04792); assay: Aggregation in human HeLa cells expressing HSP27:GFP protein sensor assessed as number of HSP27:GFP foci per cell at 5 uM incubated for 48 hr by green fluorescent protein based confocal microscopy (rvb = 0.71)
How it was run: (§3)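 HeLa cells stably expressing the HSP27:GFP aggregation sensor were exposed to 5 μM nilotinib for 48 h in 0.5% EtOH vehicle. Sensor relocalization to foci was imaged by fluorescence microscopy, and green foci number and average area per cell were scored. Data are mean ± SD, n = 4–10, about 4700 cells per condition, compared by unpaired Student's t test.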

[7] = target: Heat shock protein beta-1 (Homo sapiens) (UniProt P04792); assay: Aggregation in human HeLa cells expressing HSP27:GFP protein in sensor assessed as HSP27:GFP foci area per cell at 5 uM incubated for 48 hrs by green fluorescent protein based confocal microscopy (rvb = 0.6); how it was run: as §3

Row | SMILES | Activity [1] [%] | inhibition [2] | Activity [3] [%] | Activity [4] | Activity (HeLa) | Activity [5] | Activity [6] | Activity [7] [um2]
1 | Cc1c2c(nc3ccccc13)CC[C@@]1(C)C2=CC[C@H]2[C@@H]3CC[C@H]([C@H](C)CCCC(C)C)[C@@]3(C)CC[C@@H]21 | 50 | Active | 50 | inactive | Non-Toxic | Active |  | 
2 | CC(C)CCC[C@@H](C)[C@H]1CC[C@H]2[C@@H]3CC=C4c5c(nc6ccc(Cl)cc6c5-c5ccccc5)CC[C@]4(C)[C@H]3CC[C@]12C | 50 | inactive | 50 | Active | Non-Toxic | inactive |  | 
3 | CC(C)CCC[C@@H](C)[C@H]1CC[C@H]2[C@@H]3CC=C4c5c(nc6ccccc6c5-c5ccccc5)CC[C@]4(C)[C@H]3CC[C@]12C | 50 | inactive | 50 | inactive | Non-Toxic | Active |  | 
4 | Cc1cn(-c2cc(NC(=O)c3ccc(C)c(Nc4nccc(-c5cccnc5)n4)c3)cc(C(F)(F)F)c2)cn1 |  |  |  |  |  |  | 3.96 | 7.5
5 | CC(C)CCC[C@@H](C)[C@H]1CC[C@H]2[C@@H]3CC=C4c5c(nc6ccc(Cl)cc6c5-c5ccccc5Cl)CC[C@]4(C)[C@H]3CC[C@]12C | 50 | Active | 50 | inactive | Non-Toxic | Active |  | 
